# Assay results gathered from unrelated publications.
# Target: Serine/threonine-protein kinase 25 (STK25, Homo sapiens, UniProt O00506)
SMILES,read-out,action,method,tested at,endpoint,value
COc1ncccc1-c1cnn2ccc(N3CCN(C(=O)OC(C)C)CC3)nc12,binding,,competition with immobilised ligand,1 µM,remaining binding,65%
N#CC1(c2ccccn2)CCN(Cc2cc(C(=O)O)c(=O)n3ccccc23)CC1,cell-free assay,,competition with immobilised ligand,1 µM,remaining binding,100%
Cc1nn(C)cc1-c1nc2c(N3CCN(Cc4ccc(Cl)cc4)CC3)c(Cl)cnc2[nH]1,binding,,competition with immobilised ligand,1 µM,remaining binding,70%
Cn1cncc1[C@](O)(COc1ccc(C#N)cc1-c1ccc(OC(F)(F)F)cc1)c1ccc(C#N)cc1,cell-free assay,,competition with immobilised ligand,1 µM,remaining binding,91%
O=c1[nH]c2ccccc2n1C1CCN(Cc2ccc(-c3[nH]c4cc5ncnc5cc4nc3-c3ccccc3)cc2)CC1,cell-free assay,,,0.5 µM,remaining signal,89.8%
Cn1cc(-c2cc(F)cc(N3CCn4c(cc5c4CCCC5)C3=O)c2CO)cc(Nc2ccc(N3CCN(C4COC4)CC3)cn2)c1=O,enzyme activity,inhibitor,,0.1 µM,inhibition,8%
CC(C)(C)c1cc(C=C(C#N)C#N)cc(Br)c1O,enzyme activity,inhibitor,,0.5 µM,remaining activity,102%
Cn1cc(-c2cccc(N3CCc4c(sc5c4CC(C)(C)C5)C3=O)c2CO)cc(Nc2ccncn2)c1=O,enzyme activity,inhibitor,,1 µM,inhibition,-13%
Nc1ncc(-c2nc(N3CCOCC3)nc(N3CCOCC3)n2)c(C(F)F)n1,binding,,competition with immobilised ligand,10 µM,remaining binding,93%
COCc1c(-c2cc3cc(C)cc(OC)c3s2)c2c(N)ncnn2c1CN1CCNC(=O)C1,cell-free assay,,competition with immobilised ligand,1 µM,inhibition,87%
